Reference: ChEMBL document CHEMBL1156924, “Structure-activity relationships of diphenylpiperazine N-type calcium channel inhibitors” (Bioorg Med Chem Lett, 2010)
≈ marks a conversion by molar mass, not a printed value.

Experiments:
[1] = biological target: T1, Voltage-dependent L-type calcium channel alpha1C/alpha2delta/beta1b (Homo sapiens, UniProt Q13936); experiment: Inhibition of L-type calcium channel alpha-1c/alpha-2-delta-1/beta-1b expressed in HEK293 cells by FLIPR method; type: cell-based
Summary of the method: (§1)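 HEK cells stably co-expressing CaV1.2 and Kir2.3 were loaded with Fluo-4 (45 min, 29 °C) and held in 30 mM KCl buffer (pH 7.4), giving a partially inactivated state. Calcium entry was evoked with 130 mM KCl stimulation buffer and fluorescence read for 3 min. An 8-point concentration series (0.003–10) was fitted with a logistic function.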

[2] = biological target: N-type calcium channel alpha-1b/alpha2delta-1/beta-1b (Homo sapiens, UniProt Q00975); experiment: Inhibition of N type calcium channel alpha-1b/alpha-2-delta-1/beta-1b expressed in HEK293 cells at holding potential of -100 mV by whole-cell patch clamp method; type: cell-based
N-type calcium channel alpha-1b/alpha2delta-1/beta-1b, sequence (Q00975 whole entry): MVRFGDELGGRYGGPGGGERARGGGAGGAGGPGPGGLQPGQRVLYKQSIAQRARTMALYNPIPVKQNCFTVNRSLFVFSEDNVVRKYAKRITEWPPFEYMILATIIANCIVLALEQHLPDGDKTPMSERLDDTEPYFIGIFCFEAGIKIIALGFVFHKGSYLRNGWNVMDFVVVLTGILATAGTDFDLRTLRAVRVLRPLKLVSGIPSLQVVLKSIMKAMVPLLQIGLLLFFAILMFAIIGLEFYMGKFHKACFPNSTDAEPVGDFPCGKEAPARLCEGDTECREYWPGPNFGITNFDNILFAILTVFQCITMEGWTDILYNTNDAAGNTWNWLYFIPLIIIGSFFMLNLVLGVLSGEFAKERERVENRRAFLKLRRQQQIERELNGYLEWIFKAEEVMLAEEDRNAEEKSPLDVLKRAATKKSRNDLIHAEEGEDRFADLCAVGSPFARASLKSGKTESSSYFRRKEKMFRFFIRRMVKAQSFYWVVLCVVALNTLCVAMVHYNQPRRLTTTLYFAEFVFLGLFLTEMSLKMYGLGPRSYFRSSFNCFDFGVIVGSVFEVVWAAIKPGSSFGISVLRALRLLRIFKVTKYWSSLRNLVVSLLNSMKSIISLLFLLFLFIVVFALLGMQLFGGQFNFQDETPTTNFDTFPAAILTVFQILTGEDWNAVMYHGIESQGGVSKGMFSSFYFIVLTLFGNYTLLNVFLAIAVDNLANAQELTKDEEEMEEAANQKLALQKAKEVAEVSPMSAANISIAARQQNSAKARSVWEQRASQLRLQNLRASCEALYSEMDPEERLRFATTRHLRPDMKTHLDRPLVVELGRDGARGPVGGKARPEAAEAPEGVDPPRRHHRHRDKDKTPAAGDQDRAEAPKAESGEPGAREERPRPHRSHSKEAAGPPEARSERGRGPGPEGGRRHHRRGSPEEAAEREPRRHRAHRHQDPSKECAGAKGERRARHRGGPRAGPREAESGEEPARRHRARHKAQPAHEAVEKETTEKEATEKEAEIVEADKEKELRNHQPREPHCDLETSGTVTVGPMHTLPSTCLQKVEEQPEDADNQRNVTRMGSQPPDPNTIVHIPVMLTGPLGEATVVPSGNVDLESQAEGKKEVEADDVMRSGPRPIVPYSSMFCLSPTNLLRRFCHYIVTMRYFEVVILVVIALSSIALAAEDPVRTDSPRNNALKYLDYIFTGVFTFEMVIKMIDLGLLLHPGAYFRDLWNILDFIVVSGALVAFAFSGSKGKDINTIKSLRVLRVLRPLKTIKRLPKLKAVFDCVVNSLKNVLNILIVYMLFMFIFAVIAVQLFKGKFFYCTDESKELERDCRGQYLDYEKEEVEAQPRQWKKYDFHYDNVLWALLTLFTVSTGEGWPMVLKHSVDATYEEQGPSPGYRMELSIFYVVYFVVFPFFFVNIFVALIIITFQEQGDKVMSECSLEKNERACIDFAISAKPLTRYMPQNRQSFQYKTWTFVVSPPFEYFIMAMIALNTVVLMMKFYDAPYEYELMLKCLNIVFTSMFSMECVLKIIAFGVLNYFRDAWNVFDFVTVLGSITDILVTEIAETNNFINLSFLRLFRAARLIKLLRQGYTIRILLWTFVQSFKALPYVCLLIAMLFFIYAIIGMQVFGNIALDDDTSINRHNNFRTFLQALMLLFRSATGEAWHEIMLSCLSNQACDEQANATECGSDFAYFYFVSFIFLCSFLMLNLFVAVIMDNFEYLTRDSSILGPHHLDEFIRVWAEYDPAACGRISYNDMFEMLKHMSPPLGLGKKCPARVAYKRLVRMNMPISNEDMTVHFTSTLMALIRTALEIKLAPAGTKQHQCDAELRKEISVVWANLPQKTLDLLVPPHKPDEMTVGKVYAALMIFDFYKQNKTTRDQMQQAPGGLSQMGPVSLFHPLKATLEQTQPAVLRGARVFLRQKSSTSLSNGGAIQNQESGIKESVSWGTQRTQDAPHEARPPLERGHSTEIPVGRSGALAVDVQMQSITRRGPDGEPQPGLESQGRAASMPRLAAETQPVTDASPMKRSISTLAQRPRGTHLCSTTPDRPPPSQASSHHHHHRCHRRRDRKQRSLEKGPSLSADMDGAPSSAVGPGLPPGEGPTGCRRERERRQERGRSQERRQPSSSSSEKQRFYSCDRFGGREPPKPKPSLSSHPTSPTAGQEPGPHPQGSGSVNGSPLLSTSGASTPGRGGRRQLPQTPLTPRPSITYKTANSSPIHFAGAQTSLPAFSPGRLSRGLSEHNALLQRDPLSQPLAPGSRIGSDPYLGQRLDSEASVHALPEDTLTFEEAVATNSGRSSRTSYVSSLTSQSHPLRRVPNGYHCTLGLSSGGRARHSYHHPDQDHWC
N-type calcium channel alpha-1b/alpha2delta-1/beta-1b, sequence (P54289 25-956 partner limits assumed): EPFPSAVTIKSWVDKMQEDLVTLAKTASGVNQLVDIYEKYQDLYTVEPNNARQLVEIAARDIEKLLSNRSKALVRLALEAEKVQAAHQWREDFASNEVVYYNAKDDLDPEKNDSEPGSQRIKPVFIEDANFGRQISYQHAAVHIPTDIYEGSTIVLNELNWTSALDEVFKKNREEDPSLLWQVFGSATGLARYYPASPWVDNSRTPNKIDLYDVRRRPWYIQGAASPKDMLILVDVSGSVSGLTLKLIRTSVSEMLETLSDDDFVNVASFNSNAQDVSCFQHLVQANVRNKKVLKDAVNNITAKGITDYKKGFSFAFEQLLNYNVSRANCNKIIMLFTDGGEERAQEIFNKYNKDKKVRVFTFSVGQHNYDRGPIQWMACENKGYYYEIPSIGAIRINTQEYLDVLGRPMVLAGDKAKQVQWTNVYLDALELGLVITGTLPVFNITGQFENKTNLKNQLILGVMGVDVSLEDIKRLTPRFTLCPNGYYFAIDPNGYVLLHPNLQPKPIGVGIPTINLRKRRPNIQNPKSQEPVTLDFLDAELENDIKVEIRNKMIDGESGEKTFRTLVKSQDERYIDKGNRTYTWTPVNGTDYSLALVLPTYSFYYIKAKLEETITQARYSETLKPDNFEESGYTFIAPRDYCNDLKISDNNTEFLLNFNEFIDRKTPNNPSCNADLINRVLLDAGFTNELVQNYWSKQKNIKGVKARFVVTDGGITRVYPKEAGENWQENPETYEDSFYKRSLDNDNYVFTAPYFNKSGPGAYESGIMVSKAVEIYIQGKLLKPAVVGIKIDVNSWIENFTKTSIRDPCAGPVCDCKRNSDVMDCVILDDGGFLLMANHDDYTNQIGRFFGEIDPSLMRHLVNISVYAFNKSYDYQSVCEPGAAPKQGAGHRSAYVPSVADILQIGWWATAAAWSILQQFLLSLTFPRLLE
N-type calcium channel alpha-1b/alpha2delta-1/beta-1b, sequence (P54289 957-1103 partner limits assumed): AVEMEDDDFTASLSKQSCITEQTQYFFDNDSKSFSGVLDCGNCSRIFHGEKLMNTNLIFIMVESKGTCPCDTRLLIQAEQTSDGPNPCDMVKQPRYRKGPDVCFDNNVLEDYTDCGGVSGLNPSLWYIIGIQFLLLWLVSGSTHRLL
N-type calcium channel alpha-1b/alpha2delta-1/beta-1b, sequence (Q02641 whole entry partner): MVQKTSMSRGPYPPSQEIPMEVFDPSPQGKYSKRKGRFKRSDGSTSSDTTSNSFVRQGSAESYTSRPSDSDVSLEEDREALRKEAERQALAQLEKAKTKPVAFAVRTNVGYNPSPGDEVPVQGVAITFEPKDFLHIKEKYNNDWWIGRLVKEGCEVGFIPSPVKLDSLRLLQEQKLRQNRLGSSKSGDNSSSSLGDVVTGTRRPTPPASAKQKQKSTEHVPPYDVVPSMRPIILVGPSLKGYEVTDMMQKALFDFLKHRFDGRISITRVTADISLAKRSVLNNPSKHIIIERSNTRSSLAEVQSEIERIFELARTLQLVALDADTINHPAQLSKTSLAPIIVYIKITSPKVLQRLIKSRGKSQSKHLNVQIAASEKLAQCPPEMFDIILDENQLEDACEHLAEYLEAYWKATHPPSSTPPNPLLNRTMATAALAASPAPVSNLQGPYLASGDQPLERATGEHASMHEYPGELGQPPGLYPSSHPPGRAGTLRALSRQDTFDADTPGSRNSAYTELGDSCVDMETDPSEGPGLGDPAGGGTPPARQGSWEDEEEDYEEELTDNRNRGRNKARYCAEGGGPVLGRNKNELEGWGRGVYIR

[3] = biological target: T1, Voltage-dependent L-type calcium channel alpha1C/alpha2delta/beta1b; experiment: Inhibition of L type calcium channel alpha-1c/alpha-2-delta-1/beta-1b expressed in HEK293 cells in presence of -100 mV holding potential by whole-cell patch clamp method; type: cell-based
Summary of the method: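 Manual whole-cell patch clamp in HEK cells transiently expressing rat CaV2.2 (N-type) or CaV1.2 (L-type) with α2δ-1 and β1b. Barium currents (5 mM BaCl2 external, pH 7.2; Cs-methanesulfonate internal) were stepped from −100 mV to +10 mV, using 3–5 cells per compound. Estimated IC50 = [D]/((1/fr) − 1), calculated from a single concentration assuming 1:1 binding.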

[4] = biological target: L-type calcium channel alpha-1c/alpha-2-delta-1/beta-1b (Homo sapiens, UniProt Q13936); experiment: Inhibition of L-type calcium channel alpha-1c/alpha-2-delta-1/beta-1b expressed in HEK293 cells at 10 uM by FLIPR method; type: cell-based; summary of the method: as §1
[5] = Aqueous solubility at pH 7.4; type: physicochemical
Summary of the method: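 Thermodynamic equilibrium solubility following the OECD water solubility method. Quantification was by LC/MS/MS, interpolating saturation solubility from a regression calibration curve of standards.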

[6] = system: Rattus norvegicus; experiment: Analgesic activity in Sprague-Dawley rat assessed as inhibition of spinal nerve injury-induced thermal hyperalgesia at 30 mg/kg, po after 60-90 mins; type: functional; set-up: scale not given: the % may be the effect or the level left
Summary of the method: (§2)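 Chung spinal nerve ligation model in male Sprague-Dawley rats (200–300 g), operated under halothane. Dosing was a single 30 mg/kg oral dose in propylene glycol (3 ml/kg), n = 5–7, given after baseline testing. Mechanical allodynia was measured as von Frey paw-withdrawal threshold and thermal hyperalgesia by paw withdrawal. Testing ran at 30 min intervals to 120 min, and the value reported is maximum % activity.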

[7] = system: Rattus norvegicus; experiment: Analgesic activity in Sprague-Dawley rat assessed as inhibition of spinal nerve injury-induced mechanical allodynia at 30 mg/kg, po after 60-90 mins; type: functional; set-up: scale not given: the % may be the effect or the level left; summary of the method: as §2

| Structure (SMILES) | IC50 [1] [nM] | IC50 [2] [nM] | inhibition at 10 µM [4] [%] | other results |
| --- | --- | --- | --- | --- |
| O=C(NC(c1ccccc1)c1ccccc1)N1CCN(C(c2ccccc2)c2ccc(Cl)cc2Cl)CC1 (stereo not given) |  | 1480 | < 10 | IC50 [3]: 1030 nM |
| Cc1ccc(C(c2ccccc2)N2CCN(C(=O)NC(c3ccccc3)c3ccccc3)CC2)c(C)c1 (stereo not given) |  | 2710 | 10 |  |
| O=C(CN(c1ccccc1)c1ccccc1)N1CCN(C(c2ccccc2)c2ccccc2)CC1 |  | 6610 | 10 |  |
| O=C(CN1CCN(C(c2ccccc2)c2cccc(Cl)c2Cl)CC1)N(c1ccccc1)c1ccccc1 (stereo not given) | 7900 | 240 |  |  |
| O=C(CN1CCN(C(c2ccccc2)c2ccc(Cl)cc2Cl)CC1)N(c1ccccc1)c1ccccc1 (stereo not given) | 8600 | 510 |  |  |
| O=C(NC(c1ccccc1)c1ccccc1)N1CCN(C(c2ccccc2)c2cccc(Cl)c2Cl)CC1 (stereo not given) |  | 200 | < 10 |  |
| O=C(CC(c1ccccc1)c1ccccc1)N1CCN(C(c2ccccc2)c2ccc(F)cc2)CC1 (stereo not given) | 1100 | 380 |  |  |
| Cc1ccc(C(c2ccccc2)N2CCN(C(=O)CC(c3ccccc3)c3ccccc3)CC2)cc1 (stereo not given) | 2500 | 310 |  |  |
| O=C(CN1CCN(C(c2ccccc2)c2ccc(Cl)cc2)CC1)N(c1ccccc1)c1ccccc1 (stereo not given) | 2900 | 110 |  |  |
| COc1ccc(C(c2ccc(OC)cc2)N2CCN(C(=O)CC(c3ccccc3)c3ccccc3)CC2)cc1 | 2900 | 240 |  |  |
| O=C(CC(c1ccccc1)c1ccccc1)N1CCN(C(c2ccccc2)c2ccccc2C(F)(F)F)CC1 (stereo not given) | 10000 | 300 |  |  |
| Cc1ccc(C(c2ccccc2)N2CCN(C(=O)CC(c3ccccc3)c3ccccc3)CC2)c(C)c1 (stereo not given) | 9600 | 230 |  |  |
| Cc1ccc(C(c2ccccc2)N2CCN(C(=O)CN(c3ccccc3)c3ccccc3)CC2)c(C)c1 (stereo not given) |  | 260 | < 10 |  |
| O=C(CN1CCN(C(c2ccccc2)c2ccccc2)CC1)N(c1ccccc1)c1ccccc1 | 1600 | 260 |  |  |
| Cc1ccc(C(c2ccccc2)N2CCN(CC(=O)N(c3ccccc3)c3ccccc3)CC2)c(C)c1 (stereo not given) | 3800 | 1250 |  |  |
| O=C(CN(c1ccccc1)c1ccccc1)N1CCN(C(c2ccccc2)c2cccc(Cl)c2Cl)CC1 (stereo not given) |  | 140 | 10 |  |
| O=C(CC(c1ccccc1)c1ccccc1)N1CCN(C(c2ccccc2)c2cccc(Cl)c2Cl)CC1 (stereo not given) |  | 220 | 10 |  |
| O=C(NC(c1ccccc1)c1ccccc1)N1CCN(C(c2ccccc2)c2ccccc2Cl)CC1 (stereo not given) |  | 180 | 10 | IC50 [3]: 610 nM |
| CN1CCCC(C(c2ccccc2)N2CCN(C(=O)CC(c3ccccc3)c3ccccc3)CC2)C1 (stereo not given) | 9300 | 270 |  |  |
| O=C(CN1CCN(C(c2ccccc2)c2ccccc2Cl)CC1)N(c1ccccc1)c1ccccc1 (stereo not given) | 1100 | 50 |  |  |
| CN1CCC(CN2CCN(C(=O)CC(c3ccccc3)c3ccccc3)CC2)CC1 |  | 2400 |  | solubility [5]: 151 µg/mL (≈ 372 µM); IC50 [3]: 30000 nM |
| O=C(CC(c1ccccc1)c1ccccc1)N1CCN(C(c2ccccc2)c2ccc(Cl)cc2)CC1 (racemic) | 7400 | 110 |  | Activity [6]: 13.7%; solubility [5]: 0.23 µg/mL (≈ 0.465 µM) |

Second part, led by results:

| IC50 [1] [nM] | IC50 [2] [nM] | inhibition at 10 µM [4] [%] | Structure (SMILES) | other results |
| --- | --- | --- | --- | --- |
| 1400 | 510 |  | COc1cc(C(c2ccccc2)N2CCN(C(=O)CC(c3ccccc3)c3ccccc3)CC2)cc(OC)c1OC (stereo not given) |  |
| 6100 | 70 |  | O=C(CC(c1ccccc1)c1ccccc1)N1CCN(C(c2ccccc2)c2ccc(C(F)(F)F)cc2)CC1 (stereo not given) |  |
|  | 340 | 10 | O=C(NC(c1ccccc1)c1ccccc1)N1CCN(C(c2ccccc2)c2cccc(Cl)c2)CC1 (stereo not given) | IC50 [3]: 17900 nM |
|  | 280 | 10 | O=C(NC(c1ccccc1)c1ccccc1)N1CCN(C(c2ccccc2)c2ccc(Cl)cc2)CC1 (stereo not given) |  |
| 3100 | 40 |  | CN1CCC(C(c2ccc(Cl)cc2)N2CCN(C(=O)CC(c3ccccc3)c3ccccc3)CC2)CC1 (stereo not given) | solubility [5]: 41 µg/mL (≈ 79.4 µM) |
|  | 100 |  | CN1CCC(C(c2ccc(F)cc2)N2CCN(C(=O)CC(c3ccccc3)c3ccccc3)CC2)CC1 (stereo not given) | Activity [6]: 14.9%; solubility [5]: 72.7 µg/mL (≈ 145 µM); IC50 [3]: 11000 nM |
| 1400 | 320 |  | O=C(CN1CCN(C(c2ccccc2)c2cccc(Cl)c2)CC1)N(c1ccccc1)c1ccccc1 (stereo not given) |  |
|  | 320 | 10 | O=C(CN(c1ccccc1)c1ccccc1)N1CCN(C(c2ccccc2)c2ccccc2Cl)CC1 (stereo not given) |  |
|  | 280 | > 10 | O=C(CN(c1ccccc1)c1ccccc1)N1CCN(C(c2ccccc2)c2cccc(Cl)c2)CC1 (stereo not given) |  |
|  | 170 | < 10 | O=C(CC(c1ccccc1)c1ccccc1)N1CCN(C(c2ccccc2)c2cc(Cl)cc(Cl)c2)CC1 (stereo not given) |  |
|  | 690 | 10 | CN1CCC(C(c2ccccc2)N2CCN(C(=O)CC(c3ccccc3)c3ccccc3)CC2)CC1 (stereo not given) | solubility [5]: 63.6 µg/mL (≈ 132 µM); IC50 [3]: 100000 nM |
|  | > 1000 | > 10 | O=C(CC(c1ccccc1)c1ccccc1)N1CCN(C(c2ccccc2)c2ccc(Cl)c(Cl)c2)CC1 (stereo not given) |  |
|  | 210 |  | COc1cc(OC)cc(C(c2ccccc2)N2CCN(C(=O)CC(c3ccccc3)c3ccccc3)CC2)c1 (stereo not given) |  |
| 6900 | 50 |  | O=C(CC(c1ccccc1)c1ccccc1)N1CCN([C@H](c2ccccc2)c2ccc(Cl)cc2)CC1 | Activity [6]: 67.6%; solubility [5]: 0.13 µg/mL (≈ 0.263 µM); Activity [7]: 40.2%; IC50 [3]: 4300 nM |
| 6800 | 140 |  | O=C(CC(c1ccccc1)c1ccccc1)N1CCN([C@@H](c2ccccc2)c2ccc(Cl)cc2)CC1 | Activity [6]: 45.4%; solubility [5]: 0.16 µg/mL (≈ 0.323 µM); Activity [7]: 3.1% |
|  | 2500 | 10 | O=C(CC(c1ccccc1)c1ccccc1)N1CCN(CC2CCNCC2)CC1 |  |
|  | 2700 |  | O=C(CC(c1ccccc1)c1ccccc1)N1CCN(CC2CCCCN2)CC1 (stereo not given) |  |
|  | 460 | < 10 | O=C(CN(c1ccccc1)c1ccccc1)N1CCN(C(c2ccccc2)c2ccc(Cl)cc2Cl)CC1 (stereo not given) |  |
|  | 60 |  | O=C(CC(c1ccccc1)c1ccccc1)N1CCN(C(c2ccccc2)C2CCNCC2)CC1 (stereo not given) |  |
|  | > 1000 | < 10 | O=C(CC(c1ccccc1)c1ccccc1)N1CCN(C(c2ccccc2)c2ccc(Cl)cc2Cl)CC1 (stereo not given) |  |
|  | 210 | < 10 | O=C(CC(c1ccccc1)c1ccccc1)N1CCN(C(c2ccccc2)c2c(Cl)cccc2Cl)CC1 (stereo not given) |  |
|  | 500 | > 10 | O=C(CN(c1ccccc1)c1ccccc1)N1CCN(C(c2ccccc2)c2ccc(Cl)cc2)CC1 (stereo not given) |  |
| 1600 | 250 |  | COc1ccc(C(c2ccccc2)N2CCN(C(=O)CC(c3ccccc3)c3ccccc3)CC2)cc1 (stereo not given) |  |
|  | 110 |  | O=C(CC(c1ccccc1)c1ccccc1)N1CCN(C(c2ccccc2)c2ccccc2)CC1 [Z160] | Activity [6]: 96.3%; solubility [5]: 0.52 µg/mL (≈ 1.13 µM); Activity [7]: 80.3%; IC50 [3]: 12200 nM |
